Data published in paper PMC9059958 (RSC Advances, 2019).
Converted amounts (≈) assume the structure as drawn.

What was measured:
tet^R E. coli [1] = assay: Potassium transport; format: cell-based, Escherichia coli; details: 30 μM
Outline: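 tetR E. coli pelleted at 2000 × g, resuspended in PBS and adjusted to OD 1.300. Stirred suspension monitored with a K+-selective electrode. Multiple test compound concentrations; mV recorded every 30 s for 15 min. [K+] calculated from a calibration curve. Total potassium pool from cells heated at 100 °C for 30 min, set as 100%. Three trials, SD.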

tet^R E. coli [2] = assay: Combination; format: cell-based, Escherichia coli; details: for Fold enhancement: tetracycline, amphiphile 20 μM, Tet^R E. coli
[3] = Solubility in combination assay; details: combination assay medium
tet^R E. coli [4] = assay: Resistance development by sequential culturing; format: cell-based, Escherichia coli; details: 15 days
Outline: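 Serial passage of tetR E. coli in LB over 15 days, with minocycline as comparator. […] Each day, cells from the second-highest concentration that allowed growth were diluted 1:100 into fresh media at 0.25–4× MIC. Cultures growing above the MIC were passaged on antibiotic-free LB agar and the MIC was redetermined. Mean of three trials.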

Cos-7 cells = assay: Mammalian cell cytotoxicity; format: cell-based, simian; details: 1/2 MIC; 24 hours; XTT
Outline: (§1)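 HEK-293, HeLa and Cos-7 cells kept in DMEM with 10% FBS and 1% penicillin–streptomycin. Seeded at 3 × 10^4 cells per well and grown 24 h to 80–90% confluence. […] XTT assay: absorbance at 450 nm, 690 nm background. Percent survival versus untreated cells, three replicates, mean ± SD.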

HEK-293 cells = assay: Mammalian cell cytotoxicity; format: cell-based, human; details: 1/2 MIC (4: 1 μM; colistin 0.125 μM); 24 hours; XTT
tet^R E. coli [5] = assay: Membrane permeability using propidium iodide and FDA; format: cell-based, Escherichia coli
Outline: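 tetR E. coli grown overnight with 100 μg mL−1 ampicillin (37 °C, 200 RPM) and knocked back to OD600 0.550. Treated 30 min at half-MIC; Triton X-100 and DMSO controls; DMSO 0.5%. Washed (3000 × g, 5 min) into PBS, then stained with propidium iodide (30 μM) and fluorescein diacetate (60 μM) for 30 min at 37 °C. Washed again and imaged by confocal microscopy.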

tet^R E. coli [6] = assay: MIC against efflux pump expressing tet^R E. coli; format: cell-based; details: Escherichia coli
Outline: (§2)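 Broth microdilution. Overnight cultures knocked back to OD600 0.100 and grown at 37 °C to OD600 0.500. Final inoculum 4 × 10^5 CFU mL−1 in cation-adjusted MHII; S. pneumoniae in CA-MHB with 5% LHB; tetR E. coli in LB with 100 μg mL−1 ampicillin. Final DMSO 0.5% v/v. Incubated 18–20 h at 37 °C, then OD600 read. MIC is ≥90% inhibition versus untreated cells. Triplicate wells, repeated on two further plates.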

E. faecalis (VanA) = assay: MIC screening; format: cell-based, Enterococcus faecalis
Outline: as §2

E. faecalis (control) = assay: MIC screening; format: cell-based, Enterococcus faecalis
Outline: as §2

P. aeruginosa (R:Mero) = assay: MIC screening; format: cell-based; details: Pseudomonas aeruginosa
Outline: as §2

E. coli (WT) = assay: MIC screening; format: cell-based; details: Escherichia coli
Outline: as §2

E. coli (Tol-) = assay: MIC screening; format: cell-based; details: Escherichia coli
Outline: as §2

E. aerogenes (R:Cep) = assay: MIC screening; format: cell-based, Enterobacter aerogenes; details: Klebsiella aerogenes
Outline: as §2

NorA efflux pump = target: T1, NorA efflux pump (Staphylococcus aureus, UniProt P0A0J7); assay: Efflux pump inhibition; format: cell-based; details: read-out: inhibition of NorA activity, lower than for 3 or 4
T1 sequence (P0A0J7 1-388): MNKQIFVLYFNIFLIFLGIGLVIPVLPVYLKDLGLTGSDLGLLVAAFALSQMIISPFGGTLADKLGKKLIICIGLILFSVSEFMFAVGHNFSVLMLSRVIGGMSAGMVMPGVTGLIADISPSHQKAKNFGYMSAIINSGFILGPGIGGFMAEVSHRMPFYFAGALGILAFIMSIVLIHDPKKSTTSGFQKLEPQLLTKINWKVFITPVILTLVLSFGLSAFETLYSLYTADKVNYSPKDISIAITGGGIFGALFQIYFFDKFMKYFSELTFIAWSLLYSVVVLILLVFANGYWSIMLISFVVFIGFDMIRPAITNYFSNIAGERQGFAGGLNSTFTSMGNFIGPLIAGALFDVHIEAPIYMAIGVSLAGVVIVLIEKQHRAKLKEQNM
Outline: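 S. aureus 1199B knocked back to OD600 0.550, then loaded with ethidium bromide (10 μg mL−1) plus 100 μM CCCP in MHII at OD600 1.000 for 20 min at room temperature. Spun, held on ice, warmed 5 min, adjusted to OD600 0.800. Added to wells containing test compound, CCCP or reserpine. Fluorescence read at ex 530/em 600 nm every minute for 20 min. Three runs, SD.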

human hepatocytes = assay: Human hepatocyte cell viability; format: cell-based; details: 72 h, read-out: EC50 against human hepatocytes
Outline: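 Human hepatocytes treated with 1–100 μM test compound, or CCCP as control, for 72 h. Survival then determined.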

[7] = tested on: HEK-293, HeLa and Cos-7 cells; assay: Mammalian cell cytotoxicity; format: cell-based; details: 1/2 MIC; 24 hours; XTT
Outline: as §1

MRSA (USA100) = assay: MIC screening; format: cell-based; details: Staphylococcus aureus
Outline: as §2

MRSA (control) = assay: MIC screening; format: cell-based; details: Staphylococcus aureus
Outline: as §2

MRSA (USA 300) = assay: MIC screening; format: cell-based; details: Staphylococcus aureus, MRSA|USA300
Outline: as §2

S. aureus (control) = assay: MIC screening; format: cell-based; details: Staphylococcus aureus
Outline: as §2

MRSA = assay: MIC against MRSA as stated in text; format: cell-based; details: Staphylococcus aureus
Outline: as §2

S. pneumoniae (control) = assay: MIC screening; format: cell-based; details: Streptococcus pneumoniae
Outline: as §2

S. aureus 1199B [8] = assay: MIC against NorA expressing S. aureus 1199B; format: cell-based; details: Staphylococcus aureus
Outline: as §2

S. aureus 1199B [9] = assay: Membrane permeability using propidium iodide; format: cell-based, Staphylococcus aureus; details: 0.1% (1.6 mM)
[10] = amphiphile at 1/2 MIC, tet^R E. coli

Compound: gramicidin-D
- K+ release, percent of total potassium pool (tet^R E. coli [1]): 50–60%
- Fold enhancement (tet^R E. coli [2]): 1 fold
- solubility [3]: insoluble at >20 μM

Compound: CN(C)c1ccc(O)c2c1C[C@H]1C[C@H]3[C@H](N(C)C)C(O)=C(C(N)=O)C(=O)[C@@]3(O)C(O)=C1C2=O [minocycline]
- resistance development, increase in MIC (tet^R E. coli [4]): 40 fold

Compound: colistin
- survival of Cos-7 (Cos-7 cells): non-cytotoxic
- survival of HEK-293 (HEK-293 cells): about 60%
- concentration that increases membrane permeability (propidium iodide) (tet^R E. coli [5]): ≥ 2000 nM

Compound: CC(C)[C@@H]1NC(=O)[C@H](C)OC(=O)[C@@H](C(C)C)NC(=O)[C@@H](C(C)C)OC(=O)[C@H](C(C)C)NC(=O)[C@H](C)OC(=O)[C@@H](C(C)C)NC(=O)[C@@H](C(C)C)OC(=O)[C@H](C(C)C)NC(=O)[C@H](C)OC(=O)[C@@H](C(C)C)NC(=O)[C@@H](C(C)C)OC1=O [Valinomycin, valinomycin]
- Fold enhancement (tet^R E. coli [2]): 2 fold
- solubility [3]: insoluble at >20 μM

Compound: CN(C)[C@@H]1C(O)=C(C(N)=O)C(=O)[C@@]2(O)C(O)=C3C(=O)c4c(O)cccc4[C@@](C)(O)[C@H]3C[C@@H]12 [Tetracycline, tetracycline]
- MIC (tet^R E. coli [6]): 900 ± 50 µM (≈ 400 µg/mL)

Compound: CCCCCCCCCC(=O)N[C@@H](Cc1c[nH]c2ccccc12)C(=O)N[C@H](CC(N)=O)C(=O)N[C@@H](CC(=O)O)C(=O)N[C@@H]1C(=O)NCC(=O)N[C@@H](CCCN)C(=O)N[C@@H](CC(=O)O)C(=O)N[C@H](C)C(=O)N[C@@H](CC(=O)O)C(=O)NCC(=O)N[C@H](CO)C(=O)N[C@@H]([C@H](C)CC(=O)O)C(=O)N[C@@H](CC(=O)c2ccccc2N)C(=O)O[C@@H]1C [Daptomycin, daptomycin]
- MIC (E. faecalis (VanA)): 2.5 µM (≈ 4.05 µg/mL)
- MIC (E. faecalis (control)): 2.5 µM (≈ 4.05 µg/mL)

Compound: C[C@@H](O)[C@H]1C(=O)N2C(C(=O)O)=C(S[C@@H]3CN[C@H](C(=O)N(C)C)C3)[C@H](C)[C@H]12 [Meropenem, meropenem]
- MIC (P. aeruginosa (R:Mero)): > 166 µM
- MIC (E. coli (WT)): < 0.33 µM
- MIC (E. coli (Tol-)): < 0.33 µM
- MIC (E. aerogenes (R:Cep)): < 0.33 µM

Compound: N#CC(C#N)=NNc1cccc(Cl)c1 [CCCP, carbonyl cyanide 3-chlorophenylhydrazone]
- inhibition at 4 µM (NorA efflux pump): ~30%
- FIC index with tetracycline (tet^R E. coli [2]; [10]): 0.75
- increase (recovery) in activity of tetracycline (tet^R E. coli [2]; [10]): 4 fold
- EC50 (human hepatocytes): 5 µM
- cytotoxicity [7]: cytotoxic

Compound: COC(=O)[C@H]1[C@H]2C[C@@H]3c4[nH]c5cc(OC)ccc5c4CCN3C[C@H]2C[C@@H](OC(=O)c2cc(OC)c(OC)c(OC)c2)[C@@H]1OC [Reserpine, reserpine]
- inhibition at 4 µM (NorA efflux pump): ~30%

Compound: CN[C@H](CC(C)C)C(=O)N[C@H]1C(=O)N[C@@H](CC(N)=O)C(=O)N[C@H]2C(=O)N[C@H]3C(=O)N[C@H](C(=O)N[C@H](C(=O)O)c4cc(O)cc(O)c4-c4cc3ccc4O)[C@H](O)c3ccc(c(Cl)c3)Oc3cc2cc(c3O[C@@H]2O[C@H](CO)[C@@H](O)[C@H](O)[C@H]2O[C@H]2C[C@](C)(N)[C@H](O)[C@H](C)O2)Oc2ccc(cc2Cl)[C@H]1O [Vancomycin, vancomycin]
- MIC (MRSA (USA100)): 1 µM (≈ 1.45 µg/mL)
- MIC (MRSA (control)): 1 µM (≈ 1.45 µg/mL)
- MIC (MRSA (USA 300)): 1 µM (≈ 1.45 µg/mL)
- MIC (S. aureus (control)): 0.5 µM (≈ 0.725 µg/mL)
- MIC (MRSA): 1 to 2 µM (≈ 1.45 to 2.9 µg/mL)
- MIC (S. pneumoniae (control)): < 0.1 µM

Compound: CCn1cc(C(=O)O)c(=O)c2cc(F)c(N3CCNCC3)cc21 [Norfloxacin, norfloxacin]
- MIC (S. aureus 1199B [8]): 64 µM (≈ 20.4 µg/mL)

Compound: Triton X-100
- membrane permeability (propidium iodide) (S. aureus 1199B [9]): increases membrane permeability
- membrane permeability (propidium iodide) (tet^R E. coli [5]; 0.1% (1.6 mM)): increases membrane permeability
- Fold enhancement (tet^R E. coli [2]): 2 fold
